{"source": "paper PMC6407133", "about": "(Journal of the American Chemical Society, 2018)", "key": {"[1]": {"tested_on": "P. falciparum W2", "assay": "P. falciparum replication assay", "type": "cell-based, Plasmodium falciparum", "settings": "read-out: 72 h EC50 Pf; 72 h treatment, no washout; P. falciparum W2 ring stage"}, "[2]": {"tested_on": "non-confluent human foreskin fibroblast (HFF) cells", "assay": "Cell viability assay in mammalian cells", "type": "cell-based", "settings": "non-confluent HFFs", "how_it_was_run": "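Nontransformed primary human foreskin fibroblasts, Mycoplasma-tested, seeded nonconfluent at 2500 cells/well less than 24 h before dosing. Test compound dose–response dilutions in media applied for 1 h (then washed out) or 72 h. Viability read by CellTiter-Blue. EC50 values are the mean of n = 9 cultures from three independent experiments run in triplicate.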"}, "[3]": {"tested_on": "P. berghei", "assay": "Plasmodium berghei mouse model of infection", "type": "in vivo", "settings": "CD1 mice, 50 mg/kg once daily for 4 days, intravenous"}}, "note": "Like-named read-outs stand apart in the source and are kept apart here.", "data": [{"molecule": "CC(C)C[C@@H](/C=C/S(C)(=O)=O)NC(=O)[C@H](CC(C)C)NC(=O)[C@H](Cc1c[nH]c2ccccc12)NC(=O)CN1CCOCC1", "note": "[WLL-vs]", "values": [{"measurement": "EC50", "setting": "[1]", "value": "15 ± 5", "unit": "nM"}, {"measurement": "EC50", "setting": "[2]; read-out: 1 h EC50 HFF, 1 h treatment", "value": "65500 ± 15200", "unit": "nM"}, {"measurement": "EC50", "setting": "[2]; read-out: 72 h EC50 HFF, 72 h treatment", "value": "1520 ± 410", "unit": "nM"}, {"measurement": "reduction of parasites on day 4", "setting": "[3]", "value": 98, "unit": "%"}]}]}
